pEC50, pIC50, pKi: −log10 of the molar value. Some results are limits rather than exact numbers.

For the first data set, the target named is T1, Procathepsin L (Homo sapiens, UniProt P07711). As to the kind of experiment: Inhibition of human recombinant Cathepsin L assessed as ratio of Kinact/Kiapp using Z-FR-AMC as substrate inubated for 30 mins by fluorometric assay.
Settings: not given
Target sequence in this assay (P07711 114-333 limits assumed): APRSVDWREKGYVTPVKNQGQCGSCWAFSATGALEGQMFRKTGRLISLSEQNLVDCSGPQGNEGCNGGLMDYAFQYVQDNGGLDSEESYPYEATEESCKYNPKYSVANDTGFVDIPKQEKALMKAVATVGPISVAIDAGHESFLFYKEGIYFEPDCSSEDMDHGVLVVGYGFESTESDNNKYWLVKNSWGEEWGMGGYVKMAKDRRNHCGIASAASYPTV
For `COC1=CC(=O)N(C(=O)/C=C/[C@H](CCc2ccccc2)NC(=O)[C@H](CC(C)C)NC(=O)[C@H](CC(C)C)NC(=O)[C@H](C(C)C)N(C)C)[C@H]1Cc1c[nH]c2ccccc12`, the Ratio is 8.35 10^5/s/M.

The next data set deals with T2, Cathepsin B (Homo sapiens, UniProt P07858). As to the kind of experiment: Inhibition of human recombinant Cathepsin B assessed as ratio of Kinact/Kiapp using Z-FR-AMC as substrate inubated for 30 mins by fluorometric assay.
Settings: not given
The method, boiled down:
(§1)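 Human CatL, human CatB or mouse CatL at 1 nM, at 25 °C in pH 5.5 Na acetate/DTT/EDTA/NaCl buffer. Reactions held 40 μM Z-FR-AMC and 555.56 to 0.01 nM compound, in quadruplicate. Product formation was measured at 6 min intervals for 1 h and normalized to DMSO wells. kobs came from inactivation curves. kinact and KIapp were obtained by nonlinear regression of kobs = kinact[I]/(KIapp + [I]); their ratio was then calculated.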
With `COC1=CC(=O)N(C(=O)/C=C/[C@H](CCc2ccccc2)NC(=O)[C@H](CC(C)C)NC(=O)[C@H](CC(C)C)NC(=O)[C@H](C(C)C)N(C)C)[C@H]1Cc1c[nH]c2ccccc12`, the Ratio was 7.94 10^3/s/M.

A further data set addresses T3, Procathepsin L (Mus musculus) (UniProt P06797).
T3 sequence (whole entry): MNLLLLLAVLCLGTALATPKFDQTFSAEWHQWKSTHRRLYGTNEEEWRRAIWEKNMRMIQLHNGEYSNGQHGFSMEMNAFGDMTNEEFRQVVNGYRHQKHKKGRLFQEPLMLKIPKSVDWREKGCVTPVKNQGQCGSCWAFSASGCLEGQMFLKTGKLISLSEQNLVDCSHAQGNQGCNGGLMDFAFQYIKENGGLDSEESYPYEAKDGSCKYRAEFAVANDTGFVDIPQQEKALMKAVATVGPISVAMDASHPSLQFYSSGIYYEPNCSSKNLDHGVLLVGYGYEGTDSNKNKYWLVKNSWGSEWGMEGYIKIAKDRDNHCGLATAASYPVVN
As to the kind of experiment: Inhibition of mouse Cathepsin L assessed as ratio of Kinact/Kiapp using Z-FR-AMC as substrate inubated for 30 mins by fluorometric assay.
Settings: not given
The method, boiled down: as §1
`COC1=CC(=O)N(C(=O)/C=C/[C@H](CCc2ccccc2)NC(=O)[C@H](CC(C)C)NC(=O)[C@H](CC(C)C)NC(=O)[C@H](C(C)C)N(C)C)[C@H]1Cc1c[nH]c2ccccc12`: the Ratio was 2.31 10^6/s/M.

The target of a further data set is T2, Cathepsin B. As to the kind of experiment: Inhibition of human recombinant Cathepsin B assessed as Kinact using Z-FR-AMC as substrate inubated for 30 mins by fluorometric assay.
Settings: not given
Turning to `COC1=CC(=O)N(C(=O)/C=C/[C@H](CCc2ccccc2)NC(=O)[C@H](CC(C)C)NC(=O)[C@H](CC(C)C)NC(=O)[C@H](C(C)C)N(C)C)[C@H]1Cc1c[nH]c2ccccc12`, the Kinact was 1.89 10^-3/s.

The next data set has as its system SARS-CoV-2. As to the kind of experiment: Antiviral activity against SARS-CoV-2 infected in African green monkey Vero E6 cells assessed as inhibition of viral infection pre incubated for 30 minutes followed by viral infection and measured after 72 hrs by Nucblue dye based fluorometric analysis. As to conditions: Severe acute respiratory syndrome coronavirus 2, Vero C1008. The format is functional, organism-based.
A word on the pEC50: it is −log10 of the EC50, conventionally taken in molar units. On to `COC1=CC(=O)N(C(=O)/C=C/[C@H](CCc2ccccc2)NC(=O)[C@H](CC(C)C)NC(=O)[C@H](CC(C)C)NC(=O)[C@H](C(C)C)N(C)C)[C@H]1Cc1c[nH]c2ccccc12`, for which the negative-log EC50 (pEC50) was 6.04.

The target of another data set is T1, Procathepsin L. In words: Inhibition of human recombinant Cathepsin L assessed as Apparent inhibition constant using Z-FR-AMC as substrate […] by fluorometric assay. As to conditions: read-out: Ki(app).
Target sequence in this assay (P07711 whole entry): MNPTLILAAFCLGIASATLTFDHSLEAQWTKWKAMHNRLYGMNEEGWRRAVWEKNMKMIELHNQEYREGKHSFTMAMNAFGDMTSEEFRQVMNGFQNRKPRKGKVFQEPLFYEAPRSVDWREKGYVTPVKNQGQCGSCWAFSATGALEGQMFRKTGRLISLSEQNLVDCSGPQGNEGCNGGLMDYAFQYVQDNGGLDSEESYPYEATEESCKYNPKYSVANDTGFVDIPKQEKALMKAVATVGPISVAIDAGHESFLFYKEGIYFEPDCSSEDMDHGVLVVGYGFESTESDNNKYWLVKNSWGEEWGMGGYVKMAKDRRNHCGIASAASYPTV
The term pKi denotes −log10 of the Ki, conventionally taken in molar units. For `COC1=CC(=O)N(C(=O)/C=C/[C@H](CCc2ccccc2)NC(=O)[C@H](CC(C)C)NC(=O)[C@H](CC(C)C)NC(=O)[C@H](C(C)C)N(C)C)[C@H]1Cc1c[nH]c2ccccc12`, the pKi was 7.93.

The target in the next data set is T4, Procathepsin L (Mus musculus, UniProt P06797).
T4 sequence (P06797 whole entry): T3 sequence (whole entry)
As to the kind of experiment: Inhibition of mouse Cathepsin L assessed as Apparent inhibition constant using Z-FR-AMC as substrate inubated for 30 mins by fluorometric assay. As to conditions: read-out: Ki(app). The method, boiled down:
as §1
As for `COC1=CC(=O)N(C(=O)/C=C/[C@H](CCc2ccccc2)NC(=O)[C@H](CC(C)C)NC(=O)[C@H](CC(C)C)NC(=O)[C@H](C(C)C)N(C)C)[C@H]1Cc1c[nH]c2ccccc12`, the pKi was 8.38.

The target of a further data set is T5, Cathepsin K (Homo sapiens, UniProt P43235).
T5 sequence (P43235 whole entry): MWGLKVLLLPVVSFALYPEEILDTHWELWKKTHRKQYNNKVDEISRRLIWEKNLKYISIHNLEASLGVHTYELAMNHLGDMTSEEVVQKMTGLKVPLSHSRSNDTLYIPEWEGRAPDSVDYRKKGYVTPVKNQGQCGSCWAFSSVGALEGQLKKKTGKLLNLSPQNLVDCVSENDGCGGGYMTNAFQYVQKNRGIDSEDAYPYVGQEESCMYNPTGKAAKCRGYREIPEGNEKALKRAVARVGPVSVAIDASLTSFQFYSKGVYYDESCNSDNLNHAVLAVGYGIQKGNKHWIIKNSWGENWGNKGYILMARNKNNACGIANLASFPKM
In words: Inhibition of human recombinant Cathepsin K assessed remaining activity using Z-FR-AMC as substrate incubated for 30 mins by fluorometric assay.
Settings: not given
The method, boiled down: (§2)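 Recombinant human cathepsins: L, B, V and K at 1.11 nM, S at 4.44 nM. Each was preincubated 30 min at 25 °C with 3333 to 0.006 nM compound. Z-FR-AMC was added at 40 μM final. AMC release rate over 0–30 min was compared with DMSO (ex/em 360/460). IC50 from four technical replicates.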
One may read the pIC50 as −log10 of the IC50, conventionally taken in molar units. Consider `COC1=CC(=O)N(C(=O)/C=C/[C@H](CCc2ccccc2)NC(=O)[C@H](CC(C)C)NC(=O)[C@H](CC(C)C)NC(=O)[C@H](C(C)C)N(C)C)[C@H]1Cc1c[nH]c2ccccc12`, for which the pIC50 was 8.82.

The target of the next data set is T1, Procathepsin L. In words: Inhibition of human recombinant Cathepsin L assessed as Kinact using Z-FR-AMC as substrate inubated for 30 mins by fluorometric assay.
Settings: not given
The method, boiled down: as §1
Target sequence in this assay (P07711 114-333 limits assumed): as the sequence (P07711 114-333 limits assumed) above
In the case of `COC1=CC(=O)N(C(=O)/C=C/[C@H](CCc2ccccc2)NC(=O)[C@H](CC(C)C)NC(=O)[C@H](CC(C)C)NC(=O)[C@H](C(C)C)N(C)C)[C@H]1Cc1c[nH]c2ccccc12`, the Kinact is 9.85 10^-3/s.

The target of the next data set is T6, Cathepsin L2 (Homo sapiens, UniProt O60911).
T6 sequence (O60911 whole entry): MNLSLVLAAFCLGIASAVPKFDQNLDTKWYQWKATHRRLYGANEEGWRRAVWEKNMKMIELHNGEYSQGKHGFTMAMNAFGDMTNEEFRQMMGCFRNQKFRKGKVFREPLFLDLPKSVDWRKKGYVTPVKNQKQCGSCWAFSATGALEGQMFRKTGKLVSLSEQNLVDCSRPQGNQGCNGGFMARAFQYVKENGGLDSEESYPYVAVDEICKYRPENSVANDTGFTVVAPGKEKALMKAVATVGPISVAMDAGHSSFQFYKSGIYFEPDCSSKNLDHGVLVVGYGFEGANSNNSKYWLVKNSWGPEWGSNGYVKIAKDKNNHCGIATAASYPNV
As to the kind of experiment: Inhibition of human recombinant Cathepsin V assessed remaining activity using Z-FR-AMC as substrate incubated for 30 mins by fluorometric assay.
Settings: not given
The method, boiled down: as §2
As to `COC1=CC(=O)N(C(=O)/C=C/[C@H](CCc2ccccc2)NC(=O)[C@H](CC(C)C)NC(=O)[C@H](CC(C)C)NC(=O)[C@H](C(C)C)N(C)C)[C@H]1Cc1c[nH]c2ccccc12`, the negative logarithm of the IC50 (pIC50) is 6.38.

In another data set the target is T3, Procathepsin L (Mus musculus). In words: Inhibition of mouse Cathepsin L assessed as Kinact using Z-FR-AMC as substrate inubated for 30 mins by fluorometric assay.
Settings: not given
The method, boiled down:
as §1
With `COC1=CC(=O)N(C(=O)/C=C/[C@H](CCc2ccccc2)NC(=O)[C@H](CC(C)C)NC(=O)[C@H](CC(C)C)NC(=O)[C@H](C(C)C)N(C)C)[C@H]1Cc1c[nH]c2ccccc12`, the Kinact was 9.6 10^-3/s.

A further data set deals with T2, Cathepsin B. In words: Inhibition of human recombinant Cathepsin B assessed as Apparent inhibition constant using Z-FR-AMC as substrate inubated for 30 mins by fluorometric assay. Particulars: read-out: Ki(app). The method, boiled down: as §1
`COC1=CC(=O)N(C(=O)/C=C/[C@H](CCc2ccccc2)NC(=O)[C@H](CC(C)C)NC(=O)[C@H](CC(C)C)NC(=O)[C@H](C(C)C)N(C)C)[C@H]1Cc1c[nH]c2ccccc12`: the negative-log Ki (pKi) is 6.62.

A further data set relates to Vero C1008. As to the kind of experiment: Cytotoxicity against cells African green monkey Vero E6 cells incubated for 24 to 72 hrs by alamar blue assay. As to conditions: chlorocebus sabaeus, time 24-72 hrs. It is filed as toxicity, cell-based. The method, boiled down:
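VeroE6 cells in DMEM with 10% FCS were seeded at 5 × 10^4 per well. After adherence, cells were given varying compound concentrations for 24 or 72 h at 37 °C, 5% CO2. Alamar Blue HS was added for a further 2–4 h. Viability was read as fluorescence at ex/em 560/590 nm.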
In general terms: Resazurin is reduced to fluorescent resorufin, in cell work by metabolically active cells.
One may read the CC50 as the concentration giving 50% cytotoxicity. Take `COC1=CC(=O)N(C(=O)/C=C/[C@H](CCc2ccccc2)NC(=O)[C@H](CC(C)C)NC(=O)[C@H](CC(C)C)NC(=O)[C@H](C(C)C)N(C)C)[C@H]1Cc1c[nH]c2ccccc12`: the CC50 was more than 100000 nM.

The target of the next data set is T2, Cathepsin B. As to the kind of experiment: Inhibition of human recombinant Cathepsin B assessed remaining activity using Z-FR-AMC as substrate incubated for 30 mins by fluorometric assay.
Settings: not given
The method, boiled down:
as §2
Regarding `COC1=CC(=O)N(C(=O)/C=C/[C@H](CCc2ccccc2)NC(=O)[C@H](CC(C)C)NC(=O)[C@H](CC(C)C)NC(=O)[C@H](C(C)C)N(C)C)[C@H]1Cc1c[nH]c2ccccc12`, the negative-log IC50 (pIC50) was 9.83.

The target of a further data set is Cathepsin S (Homo sapiens, UniProt P25774). As to the kind of experiment: Inhibition of human recombinant Cathepsin S assessed remaining activity using Z-FR-AMC as substrate incubated for 30 mins by fluorometric assay.
Sequence of Cathepsin S (P25774 whole entry): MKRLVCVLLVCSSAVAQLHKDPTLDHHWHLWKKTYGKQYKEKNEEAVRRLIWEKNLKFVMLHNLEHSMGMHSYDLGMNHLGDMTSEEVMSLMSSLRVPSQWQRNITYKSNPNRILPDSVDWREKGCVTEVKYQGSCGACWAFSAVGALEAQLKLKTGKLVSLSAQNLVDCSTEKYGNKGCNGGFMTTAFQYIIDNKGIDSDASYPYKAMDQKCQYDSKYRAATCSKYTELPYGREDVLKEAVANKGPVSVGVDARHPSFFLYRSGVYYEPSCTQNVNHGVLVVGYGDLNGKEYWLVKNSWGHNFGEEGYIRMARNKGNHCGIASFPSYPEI
Settings: not given
The method, boiled down: as §2
Regarding `COC1=CC(=O)N(C(=O)/C=C/[C@H](CCc2ccccc2)NC(=O)[C@H](CC(C)C)NC(=O)[C@H](CC(C)C)NC(=O)[C@H](C(C)C)N(C)C)[C@H]1Cc1c[nH]c2ccccc12`, the negative-log IC50 (pIC50) is 9.65.

The values above are taken from ChEMBL document CHEMBL5154645, “Potent Anti-SARS-CoV-2 Activity by the Natural Product Gallinamide A and Analogues via Inhibition of Cathepsin L” (J Med Chem, 2022).
